According to PMC3334839 (The Journal of Neuroscience, 2012):
Positions count from the first letter of the chain named.

What was measured:
Format in all cases: cell-based
[1] = target: T1, S296A mutant human 5-HT3A receptor (Homo sapiens, UniProt P46098, S319A); conditions: 0.1 μM AEA, vs wild-type
T1 sequence (P46098 24-478 S319A): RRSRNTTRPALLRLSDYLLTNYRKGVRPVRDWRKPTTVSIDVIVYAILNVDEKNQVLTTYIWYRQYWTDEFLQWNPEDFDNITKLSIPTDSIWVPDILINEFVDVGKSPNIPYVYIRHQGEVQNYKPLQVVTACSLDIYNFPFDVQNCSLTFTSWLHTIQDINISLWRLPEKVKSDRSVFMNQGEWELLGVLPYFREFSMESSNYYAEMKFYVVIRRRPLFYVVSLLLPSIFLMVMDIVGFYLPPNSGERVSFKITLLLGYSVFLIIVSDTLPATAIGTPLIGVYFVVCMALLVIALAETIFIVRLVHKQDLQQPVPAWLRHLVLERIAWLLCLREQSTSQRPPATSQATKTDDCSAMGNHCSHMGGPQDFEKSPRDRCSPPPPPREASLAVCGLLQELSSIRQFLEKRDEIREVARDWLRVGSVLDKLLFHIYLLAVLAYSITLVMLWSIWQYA
How it was run: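 Human 5-HT3A receptors (wild-type or point mutant made by site-directed mutagenesis) transfected into HEK-293 cells. Cells recorded 2 d later, trypsin/EDTA-treated 2 h before, lifted, superfused with HEPES-buffered saline (pH 7.4). Whole-cell, CsCl pipette, −60 mV, 20–22°C. 5-HT 30 μM pulses before, during and after continuous 5 min test compound (0.1 μM) incubation; 5–7 cells, mean ± SE.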

[2] = target: T2, S296A mutant human α1 GlyR (Homo sapiens, UniProt P23415, S324A); test: cell-based; conditions: S296A α1
T2 sequence (P23415 29-457 S324A): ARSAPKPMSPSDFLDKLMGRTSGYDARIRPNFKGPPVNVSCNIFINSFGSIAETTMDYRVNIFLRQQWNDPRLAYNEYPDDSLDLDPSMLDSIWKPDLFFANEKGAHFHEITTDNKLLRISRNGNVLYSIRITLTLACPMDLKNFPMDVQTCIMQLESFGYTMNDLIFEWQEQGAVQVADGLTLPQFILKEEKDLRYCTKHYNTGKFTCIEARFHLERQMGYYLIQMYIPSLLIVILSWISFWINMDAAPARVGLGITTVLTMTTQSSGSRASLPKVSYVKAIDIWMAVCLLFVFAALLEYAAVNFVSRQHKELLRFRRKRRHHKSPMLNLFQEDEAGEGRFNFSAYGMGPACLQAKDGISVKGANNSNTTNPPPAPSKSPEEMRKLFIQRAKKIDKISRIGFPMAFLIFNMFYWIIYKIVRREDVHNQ

human α1 GlyR = target: T3, human α1 GlyR (Homo sapiens, UniProt P23415); test: cell-based; conditions: for average percent potentiation of IGly: concentration-response (Fig. 1E)
T3 sequence (P23415 29-457): T2 sequence (P23415 29-457 S324A) with A296S

A303S mutant rat α2 GlyR = target: T4, A303S mutant rat α2 GlyR (Rattus norvegicus, UniProt P22771, A330S); test: Whole-cell patch-clamp of IGly in HEK-293 cells expressing A303S mutant α2 GlyRs; conditions: 10 μM AEA, 5 min sustained, EC2 Gly (20 μM)
T4 sequence (P22771 28-452 A330S): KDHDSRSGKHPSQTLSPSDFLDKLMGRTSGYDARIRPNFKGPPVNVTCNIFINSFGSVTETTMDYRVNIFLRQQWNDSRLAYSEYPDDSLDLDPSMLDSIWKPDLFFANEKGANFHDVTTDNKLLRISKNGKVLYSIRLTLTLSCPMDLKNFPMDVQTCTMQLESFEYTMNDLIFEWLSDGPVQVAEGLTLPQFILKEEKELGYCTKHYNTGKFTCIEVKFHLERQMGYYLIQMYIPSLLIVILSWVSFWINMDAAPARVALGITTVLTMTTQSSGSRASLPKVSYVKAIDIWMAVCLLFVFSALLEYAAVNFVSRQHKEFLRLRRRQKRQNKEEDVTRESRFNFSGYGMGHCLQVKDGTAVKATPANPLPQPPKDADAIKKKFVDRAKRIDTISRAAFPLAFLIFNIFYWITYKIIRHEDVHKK

For CCCCC/C=C\C/C=C\C/C=C\C/C=C\CCCC(=O)NCCO [AEA, anandamide], the “effect of S296A mutation on AEA-induced inhibition of 5-HT-activated current” value [1] was “did not significantly alter”, the “AEA-induced potentiation of IGly, simultaneous application” value ([2]; 10 μM AEA simultaneously applied only with Gly) was 99 ± 20% and the “AEA-induced potentiation of IGly” value ([2]; 10 μM AEA, 5 min sustained, EC2 Gly (10 μM)) was 131 ± 41%. The EC50 (human α1 GlyR) was 4.2 ± 1.95 µM, the “time to maximal potentiation of IGly” value (human α1 GlyR; 1 μM AEA sustained application, α1 homomeric) was 5 min and the “average percentage potentiation of IGly” value (human α1 GlyR; 1 μM AEA, 5 min sustained application, EC2 Gly, α1 (Fig. 1C)) was 97 ± 16%. The “percentage potentiation of IGly, initial value” (human α1 GlyR; 1 μM AEA, after 1 min of AEA exposure, HEK-293 cells) was 3 ± 1%, the “average percent potentiation of IGly” value (human α1 GlyR; 1 μM AEA, EC2 Gly) was 91 ± 9% and the “average percent potentiation of IGly” value (human α1 GlyR; 3 μM AEA, EC2 Gly) was 311 ± 86%. The “AEA-induced potentiation of IGly, simultaneous application” value (human α1 GlyR; 10 μM AEA simultaneously applied only with Gly, wild-type α1) was 108 ± 15%, the “average percentage potentiation of IGly” value (human α1 GlyR; 10 μM AEA, Gly 30 μM) was 102 ± 49% and the “average percentage potentiation of IGly” value (human α1 GlyR; 10 μM AEA, Gly 100 μM) was 24 ± 6%. For the same compound, the “average percent potentiation of IGly” value (human α1 GlyR; 10 μM AEA, Gly 10 μM) was 712 ± 96%, the “average percent potentiation of IGly” value (human α1 GlyR; 30 μM AEA, EC2 Gly) was 824 ± 278% and the “maximal potentiation of α1 GlyRs” value (human α1 GlyR; AEA applied continuously for 5 min with intermittent Gly) was 700–800%. The “direct activation of current by AEA alone” value (human α1 GlyR; even at high concentrations (> 30 μM), no Gly, cell type not specified) was “did not trigger detectable current” and the “AEA-induced potentiation of IGly” value (A303S mutant rat α2 GlyR) was 580 ± 110%.
